Drawing on ChEMBL document CHEMBL1142287, “Anti-Pneumocystis carinii and antiplasmodial activities of primaquine-derived imidazolidin-4-ones” (Bioorg Med Chem Lett, 2008), this text covers IC50 and half-life for 15 compounds.

By IC50 is commonly meant the point on the concentration scale where inhibition reaches its midpoint. The half-life is the time needed for the level to fall by half in the phase considered. Low readings indicate rapid decline, high ones slow decline.

Where only a bound is given, the exact number is not on record here.

One data set has as its system Pneumocystis carinii. Briefly: Antimicrobial activity against Pneumocystis carinii assessed as ATP levels after 72 hrs by luciferase assay. The format is functional, organism-based. In short, it runs like this: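 P. carinii organism preparations screened before use for microbial contamination, ATP content, karyotype and host cell content. Compounds incubated with organisms for 72 h, then ATP measured as relative light units. Each concentration tested in triplicate wells and averaged, with triplicate runs using separate organism isolation batches. Activity averaged from at least three determinations.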

The next data set has as its system Plasmodium falciparum. Briefly: Antiplasmodial activity against chloroquine-resistant Plasmodium falciparum W2. In kind it is functional, organism-based. In short, it runs like this: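 Parasite development assay against P. falciparum W2, run by the authors' earlier method. Values in μM, each the average of at least three determinations.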
Data set [1] can be described thus: Half life of hydrolysis in buffer at pH 7.4. The format is ADME. In short, it runs like this: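 Hydrolytic stability followed in pH 7.4 buffer at 37 °C; half-life derived from the decay.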

As for `COc1cc(NC(C)CCCN2C(=O)[C@H](Cc3ccccc3)NC2(C)C)c2ncccc2c1` (some centres not stated), the IC50 in the data set with Pneumocystis carinii (Pneumocystis carinii, 72 h) was 32 µM; in the data set on Plasmodium falciparum, above 50 µM.
For the compound `COc1cc(NC(C)CCCN2C(=O)[C@H](C(C)C)NC23CCCCCC3)c2ncccc2c1` (some centres not stated), in data set [1], the half-life is above 240 h. Moreover, the IC50 was 6 µM in the data set with Pneumocystis carinii (Pneumocystis carinii, 72 h) and 8.89 µM in the data set with Plasmodium falciparum.
Consider `COc1cc(NC(C)CCCN2C(=O)[C@H](C(C)C)NC23CCCCC3)c2ncccc2c1` (some centres not stated), for which the IC50 in the data set on Pneumocystis carinii (Pneumocystis carinii, 72 h) was 26 µM; in the data set on Plasmodium falciparum, above 50 µM.
Regarding `COc1cc(NC(C)CCCN2C(=O)[C@H](C(C)C)NC23CCCC3)c2ncccc2c1` (some centres not stated), the concentration for half-maximal inhibition (IC50) was 23 µM in the data set with Pneumocystis carinii (Pneumocystis carinii, 72 h) and above 50 µM in the data set on Plasmodium falciparum.
For the compound `COc1cc(NC(C)CCCN2C(=O)[C@H](Cc3ccccc3)NC23CCCC3)c2ncccc2c1` (some centres not stated), the half-inhibitory concentration (IC50) in the data set on Pneumocystis carinii (Pneumocystis carinii, 72 h) was 12 µM; with Plasmodium falciparum it was above 50 µM.
Take `COc1cc(NC(C)CCCN2C(=O)[C@H](C)NC2(C)C)c2ncccc2c1` (some centres not stated): the half-maximal inhibitory concentration (IC50) in the data set with Pneumocystis carinii (Pneumocystis carinii, 72 h) is 226 µM; in the data set with Plasmodium falciparum, above 50 µM.
In the case of `COc1cc(NC(C)CCCN2C(=O)[C@H](CC(C)C)NC23CCCCCC3)c2ncccc2c1` (some centres not stated), the IC50 was found to be 4.1 µM in the data set with Pneumocystis carinii (Pneumocystis carinii, 72 h) and 2.63 µM in the data set with Plasmodium falciparum.
Turning to `COc1cc(NC(C)CCCN2C(=O)[C@H](C)NC23CCC(C)CC3)c2ncccc2c1` (some centres not stated), the IC50 in the data set on Pneumocystis carinii (Pneumocystis carinii, 72 h) amounted to 23 µM.
For `COc1cc(NC(C)CCCN2C(=O)CNC23CCCCC3)c2ncccc2c1` (configuration not stated), the IC50 in the data set on Pneumocystis carinii (Pneumocystis carinii, 72 h) was 43 µM; in the data set on Plasmodium falciparum, above 50 µM.
With `COc1cc(NC(C)CCCN2C(=O)[C@H](C)NC23CCCCCC3)c2ncccc2c1` (some centres not stated), the IC50 in the data set with Pneumocystis carinii (Pneumocystis carinii, 72 h) stood at 1.9 µM; with Plasmodium falciparum, 2.42 µM.
As to `COc1cc(NC(C)CCCN2C(=O)CNC2(C)C)c2ncccc2c1` (configuration not stated), the IC50 worked out at 23 µM in the data set on Pneumocystis carinii (Pneumocystis carinii, 72 h) and 9.08 µM in the data set on Plasmodium falciparum.
Take `COc1cc(NC(C)CCCN2C(=O)[C@H](C(C)C)NC2(C)C)c2ncccc2c1` (some centres not stated): the IC50 with Pneumocystis carinii (Pneumocystis carinii, 72 h) is 40 µM; in the data set on Plasmodium falciparum it was above 50 µM.
For `COc1cc(NC(C)CCCN2C(=O)C(Cc3ccccc3)NC2c2ccccc2C)c2ncccc2c1` (stereo in doubt; 2m1), the half-inhibitory concentration (IC50) in the data set with Pneumocystis carinii was determined as 21 µM.
Consider `COc1cc(NC(C)CCCN2C(=O)C(Cc3ccccc3)NC2c2ccccc2C)c2ncccc2c1` (stereo in doubt; 2m2), for which the IC50 in the data set with Pneumocystis carinii (Pneumocystis carinii, 72 h) is 13 µM.
The same measure, in the same setting: as for `COc1cc(NC(C)CCCN)c2ncccc2c1` (configuration not stated) [PRIMAQUINE], the figure is 2.5 µM.
